Data set [1] in a line: (§1) Cytotoxicity against human SW680 cells assessed as reduction in cell viability after 4 hrs by MTT assay. It counts as functional, cell-based. For orientation: Tetrazolium assays rely on reduction of a dye to a coloured formazan, in cell work by metabolically active cells.
For data set [2], the species on record is Homo sapiens. Described as §1. It counts as functional, cell-based.
Data set [3] is described as follows: Cytotoxicity against HEK293 cells assessed as cell viability at 200 uM after 4 hrs by MTT assay relative to control. It counts as cell-based. As to conditions: human, read-out: Activity. The method, boiled down: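 MTT: 10,000–20,000 cells/well attached for 16 h, then washed twice with serum-free RPMI. Treated with 1–200 µM for 4 h, 3 parallel runs per concentration. MTT added for 2 h; medium partly removed and isopropanol added. A590 read. Viability = (A treated − A doxorubicin)/(A medium − A doxorubicin)×100. Mean of three experiments, triplicate wells each.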

For data set [4], the system named is MCF7. Description: Induction of apoptosis in human MCF7 cells assessed as late apoptotic cells at 1 uM after 8 hrs by annexin-V FITC/propidium iodide staining based flow cytometric analysis relative to control. It counts as functional. In short, it runs like this: (§2)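 Cells were grown in DMEM with 10% heat-inactivated FBS at 37 °C and 5% CO₂, then plated at 500,000 cells/well in 24-well plates. They were treated from a DMSO stock (DMSO ≤0.1%) for 8, 12 or 16 h. After a PBS wash, cells were resuspended in binding buffer (10 mM HEPES pH 7.4, 2.5 mM CaCl₂, 140 mM NaCl, 0.1% BSA), stained 40 min with FITC-annexin V, then with PI, and run on the flow cytometer immediately. Values are the mean of three independent experiments.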
(A flow cytometer gives signals particle by particle.)

The subject of data set [5] is MCF7. Description: Induction of apoptosis in human MCF7 cells assessed as viable cells at 1 uM after 16 hrs by annexin-V FITC/propidium iodide staining based flow cytometric analysis relative to control. As to conditions: MCF7, 16 h, read-out: Activity. It counts as functional. The method, boiled down:
as §2

For data set [6], the system named is HeLa. Description: Induction of apoptosis in human HeLa cells assessed as early apoptotic cells at 1 uM after 8 hrs by annexin-V FITC/propidium iodide staining based flow cytometric analysis relative to control. The data set is classed as functional. In short, it runs like this: as §2
The test system of data set [7] is HeLa. Description: Induction of apoptosis in human HeLa cells assessed as early apoptotic cells at 1 uM after 16 hrs by annexin-V FITC/propidium iodide staining based flow cytometric analysis relative to control. The data set is classed as functional. In short, it runs like this:
as §2

Data set [8] relates to HeLa. Description: Induction of cell cycle arrest in human HeLa cells at 1 uM after 16 hrs by propidium iodide/RNase A staining based FACS analysis. It counts as functional. The method, boiled down:
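Cells were seeded at 1 million cells/mL in 24-well plates and grown to 70% confluence. They were exposed at 1 µM for 16 h, washed in cold PBS, fixed in absolute ethanol and stored at −20 °C. Staining was with RNase A (20 µg/mL final) and PI (50 µg/mL final) for 30 min at 37 °C in the dark. Results are given as the percentage of cells in each cell-cycle phase by FACS.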

The subject of data set [9] is HeLa. Description: Induction of ROS generation in human HeLa cells at 5 uM after 4 hrs by DCFH-DA staining-based fluorescence spectrophotometric analysis relative to control. It counts as functional. In short, it runs like this:
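DCFH-DA ROS: HeLa or MCF-7 cells at 2×10^6/well cultured 12 h, treated 4 or 8 h; t-BHP (10 μM) is the positive control. DCFH-DA 10 μM added for 10 min at 37 °C, cells washed twice with PBS. Fluorescence read at ex 485/em 520 nm. For the NAC arm, NAC (5 mM) is added to the medium before treatment.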

For data set [10], the species on record is Homo sapiens. Description: Inhibition of PKA phosphorylation (unknown origin) at 50 uM after 5 to 60 mins by bioluminescence assay relative to control. In short, it runs like this:
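Kinase activity measured with compound at 1, 5, 10 and 50 μM, using a Kinase Reaction Rate Kit. Phosphorylation was followed by bioluminescent monitoring of ATP consumption, with light read at 5 min and 1 h. Staurosporine served as positive control. Data given as % kinase inhibition (% of control activity), from two separate experiments.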

The target of data set [11] is T1, Tyrosine-protein phosphatase non-receptor type 1 (Homo sapiens) (UniProt P18031).
T1 sequence (whole entry): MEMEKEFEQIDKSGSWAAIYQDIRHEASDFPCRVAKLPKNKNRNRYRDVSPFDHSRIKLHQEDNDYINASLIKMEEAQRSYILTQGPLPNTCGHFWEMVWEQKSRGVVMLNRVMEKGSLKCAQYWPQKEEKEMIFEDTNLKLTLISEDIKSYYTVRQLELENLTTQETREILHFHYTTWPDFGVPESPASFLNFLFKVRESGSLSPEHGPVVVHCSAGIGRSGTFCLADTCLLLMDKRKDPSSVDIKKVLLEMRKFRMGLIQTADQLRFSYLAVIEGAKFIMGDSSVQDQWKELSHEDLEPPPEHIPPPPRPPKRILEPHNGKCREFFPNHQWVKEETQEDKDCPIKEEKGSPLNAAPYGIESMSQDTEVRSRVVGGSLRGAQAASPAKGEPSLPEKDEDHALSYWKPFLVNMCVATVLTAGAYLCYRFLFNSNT
Description: Inhibition of recombinant human PTP1B using 6,8-difluoro-4-methylumbelliferyl phosphate fluorogenic substrate at 50 uM measured over 30 mins by fluorescence assay relative to control. The method, boiled down:
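Recombinant human PTP1B, 1.56 ng/well, in buffer of 25 mM HEPES, 50 mM NaCl, 2.5 mM EDTA, DTT and 0.01 mg/mL human albumin. Preincubated with compound for 30 min in the dark, then DiFMUP added (25 μL of 10 μM solution). Fluorescence read after 10 min (ex 360/em 465 nm). Triplicates; % inhibition relative to PTP inhibitor IV (0.16 mM) and buffer controls.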

The subject of data set [12] is MCF7. Description: Effect on mitochondrial membrane potential in human MCF7 cells assessed as shift change at 5 uM after 2 hrs by Rhodamine 123 dye-based fluorescence assay. The data set is classed as functional, cell-based. In short, it runs like this: (§3)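 Mitochondrial potential: HeLa or MCF-7 cells treated with 5 µM (final) for 1, 2, 4 and 8 h. Rhodamine 123 added, cells incubated 30 min at 37 °C, washed with PBS, and analysed by flow cytometry. Fluorescence histogram shift is compared with control.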

The test system of data set [13] is HeLa. Description: Effect on mitochondrial membrane potential in human HeLa cells assessed as shift change at 5 uM measured over 4 hrs by Rhodamine 123 dye-based fluorescence assay. It counts as functional, cell-based. In short, it runs like this: as §3
The test system of data set [14] is HeLa. Description: Induction of apoptosis in human HeLa cells assessed as increase in Mcl-1 short level at 1 to 3 uM after 24 hrs by Western blot analysis. It counts as functional, cell-based. In short, it runs like this: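 Cells were treated at 1, 3 and 5 µM for 24 h at 37 °C. Lysis was in ice-cold Triton X-100 buffer with protease and phosphatase inhibitors; nuclear proteins were extracted separately. Protein was quantified by BCA. Lysates were separated by electrophoresis, transferred to nitrocellulose and blocked in non-fat milk for 1 h. Primary antibody was applied overnight at 4 °C and secondary for 1 h at 28 °C. Detection was by enhanced chemiluminescence.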
(In general: In western blotting, separated proteins are transferred to a membrane and probed.)

Data set [15] concerns HeLa. Description: Induction of apoptosis in human HeLa cells assessed as up-regulation of acetylated p53 level at 5 uM after 24 hrs by sandwich ELISA. The data set is classed as functional, cell-based. The method, boiled down:
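Cells were treated at 5 µM for 12, 24 and 48 h. Lysis was in ice-cold lysis buffer with 1 mM PMSF (5 min on ice), followed by three freeze-thaw cycles and a 10 min spin at 4 °C. Acetylated and total p53 were measured in the supernatant by kit sandwich ELISA, read at 450 nm. The control index is sample absorbance divided by that of untreated cells at the same time. Values are mean ± SD of triplicate experiments.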

Data set [16] concerns MCF7. Description: Induction of ERK/MAPK signal transduction pathway in human MCF7 cells assessed as increase in c-jun level. It counts as cell-based.

The source made the active and inactive calls. The calls are words filed in the database; no cut-off is given here.

The IC50 is the point on the concentration scale where inhibition reaches its midpoint. One may read the inhibition as the change of the read-out against control, counted positive when it falls. For the compound `Cn1cc(/C=N\NC(=O)c2cn(C)c3ccc(Br)cc23)c2ccccc21`, the IC50 in data set [1] is 2770 nM. Also, the Activity entry in the data set listed under Homo sapiens [2] is “Dose-dependent effect”; in the data set on MCF7 [4], 4.01%; with HeLa [6], 19.15%; in the data set on HeLa [7], 12.23%; with HeLa [9], 29.9%. For the same compound, in [3], the viability at 4 h, 200 µM stood at 95%. The viability at 1 µM in the data set on MCF7 [5] was 20.4%. Further, the result in the data set on HeLa [8] was inactive. For the same compound, the results for the inhibition (in the data set filed under Homo sapiens [10]; in data set [11]) were 45% and 48%, respectively. In addition, the result with MCF7 [12], with HeLa [13], in the data set on HeLa [14], with HeLa [15] and in the data set with MCF7 [16] was Active.

Values taken from ChEMBL document CHEMBL4316598, “Synthesis, antiproliferative and apoptosis induction potential activities of novel bis(indolyl)hydrazide-hydrazone derivatives” (Bioorg Med Chem, 2019).
